Test results reported in ChEMBL document CHEMBL1143681, “Bifunctional [2',6'-dimethyl-L-tyrosine1]endomorphin-2 analogues substituted at position 3 with alkylated phenylalanine derivatives yield potent mixed mu-agonist/delta-antagonist and dual mu-agonist/delta-agonist opioid ligands” (J Med Chem, 2007).
Where a SMILES comes first, the peptide text is derived from it. [ ]: non-standard residue; d: D form. Dmt = Cc1cc(O)cc(C)c1C[C@H](N)C(=O)O

What was measured:
[1] = biological target: Mu-type opioid receptor (Cavia porcellus, UniProt P97266); assay: Agonist activity at mu opioid receptor in Hartley guinea pig ileum assessed as inhibition of electrically-stimulated muscle contraction; assay type: functional, tissue-based
Method in brief: (§1)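 Isolated tissue: myenteric plexus longitudinal muscle strips (2–3 cm) from small intestine of male Hartley guinea pigs (μ), or single mouse vas deferens (δ), in organ baths with balanced salt solution, pH 7.5. Inhibition of electrically evoked contraction; IC50 (nM) from dose-response curves, mean ± SE of five to six separate assays.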

[2] = biological target: Mu-type opioid receptor (Rattus norvegicus, UniProt P33535); assay: Displacement of [3H]DAMGO from mu opioid receptor in Sprague-Dawley rat brain P2 synaptosome membrane; assay type: tissue-based
Method in brief: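 Competition binding at equilibrium (2.5 h, 22 °C) on Sprague-Dawley rat (150–160 g) brain P2 synaptosomes, preincubated 60 min at 22 °C to remove endogenous opioids. Radioligands: 3.5 nM [3H]DAMGO (μ) or 1.9 nM [3H]deltorphin-II (δ); nonspecific with 2 µM unlabeled peptide. GF/C filtration; duplicates, 5–8 doses, several preparations. Ki by Cheng-Prusoff (Kd 3.5 nM DAMGO, 1.4 nM deltorphin-II).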

[3] = biological target: Delta-type opioid receptor (Rattus norvegicus, UniProt P33533); assay: Displacement of [3H]deltorphin 2 from delta opioid receptor in Sprague-Dawley rat brain P2 synaptosome membrane; assay type: tissue-based
[4] = biological target: T1, Delta-type opioid receptor (Mus musculus, UniProt P32300); assay: Agonist activity at delta opioid receptor in mouse vas deferens assessed as inhibition of electrically-stimulated muscle contraction; assay type: functional, tissue-based; method in brief: as §1
[5] = biological target: Opioid receptors; mu & delta (Rattus norvegicus) (UniProt P33533+P33535); assay: Selectivity for mu opioid receptor over delta opiod receptor in Sprague-Dawley rat brain P2 synaptosome membrane; assay type: tissue-based
[6] = biological target: Delta-type opioid receptor (Mus musculus) (UniProt P32300); assay: Agonist activity at delta opioid receptor in mouse vas deferens assessed as inhibition of electrically-stimulated muscle contraction at 10000 nM; assay type: functional, tissue-based; set-up: scale not given: the % may be the effect or the level left
Method in brief: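 Mouse vas deferens in organ bath, physiological buffer pH 7.5; maximal inhibition of electrically evoked contraction recorded at 10,000 nM.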

[7] = biological target: Kappa-type opioid receptor (Cavia porcellus, UniProt P41144); assay: Displacement of [3H]U-69593 from kappa opioid receptor in Hartley guinea pig cerebellum P2 synaptosome membrane; assay type: tissue-based
[8] = biological target: T1, Delta-type opioid receptor; assay: Antagonist activity at delta opioid receptor in mouse vas deferens assessed as inhibition of deltorphin 2-induced response; assay type: functional, tissue-based; details: read-out: pA2 (converted)
Method in brief: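 Single mouse vas deferens in organ bath, pH 7.5 buffer; δ antagonism measured against deltorphin II-induced inhibition of electrically evoked contraction. pA2 from Schild plot: negative log molar concentration needed to double deltorphin II concentration for the original response.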

Chain of Mu-type opioid receptor (Rattus norvegicus, UniProt P33535) (P33535 whole entry): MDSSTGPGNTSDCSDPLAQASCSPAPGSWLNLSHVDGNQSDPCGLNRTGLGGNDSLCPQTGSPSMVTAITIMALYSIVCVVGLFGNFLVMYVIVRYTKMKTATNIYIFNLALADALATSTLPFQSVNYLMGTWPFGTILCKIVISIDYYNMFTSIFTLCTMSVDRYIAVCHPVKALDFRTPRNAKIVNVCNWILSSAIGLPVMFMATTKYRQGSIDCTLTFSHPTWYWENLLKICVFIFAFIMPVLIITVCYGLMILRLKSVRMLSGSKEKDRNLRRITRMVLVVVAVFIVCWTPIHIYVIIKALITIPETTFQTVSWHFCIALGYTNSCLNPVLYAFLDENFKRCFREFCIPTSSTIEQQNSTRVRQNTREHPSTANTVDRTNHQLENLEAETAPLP
Chain of Delta-type opioid receptor (Rattus norvegicus, UniProt P33533) (P33533 whole entry): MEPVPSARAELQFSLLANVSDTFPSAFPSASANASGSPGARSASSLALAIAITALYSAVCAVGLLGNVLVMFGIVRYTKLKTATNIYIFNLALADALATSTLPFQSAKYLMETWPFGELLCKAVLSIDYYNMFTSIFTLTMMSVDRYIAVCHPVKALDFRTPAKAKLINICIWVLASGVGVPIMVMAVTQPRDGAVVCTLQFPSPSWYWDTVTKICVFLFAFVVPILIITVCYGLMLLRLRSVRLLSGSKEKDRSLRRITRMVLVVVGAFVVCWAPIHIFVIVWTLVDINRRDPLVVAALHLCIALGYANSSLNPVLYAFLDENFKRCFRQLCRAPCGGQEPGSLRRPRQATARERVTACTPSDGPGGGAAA
Chain of Opioid receptors; mu & delta (Rattus norvegicus) (P33533 whole entry, looked up): as the sequence (P33533 whole entry) above
Chain of Opioid receptors; mu & delta (Rattus norvegicus) (P33535 whole entry, looked up): as the sequence (P33535 whole entry) above
Chain of Delta-type opioid receptor (Mus musculus) (P32300 whole entry): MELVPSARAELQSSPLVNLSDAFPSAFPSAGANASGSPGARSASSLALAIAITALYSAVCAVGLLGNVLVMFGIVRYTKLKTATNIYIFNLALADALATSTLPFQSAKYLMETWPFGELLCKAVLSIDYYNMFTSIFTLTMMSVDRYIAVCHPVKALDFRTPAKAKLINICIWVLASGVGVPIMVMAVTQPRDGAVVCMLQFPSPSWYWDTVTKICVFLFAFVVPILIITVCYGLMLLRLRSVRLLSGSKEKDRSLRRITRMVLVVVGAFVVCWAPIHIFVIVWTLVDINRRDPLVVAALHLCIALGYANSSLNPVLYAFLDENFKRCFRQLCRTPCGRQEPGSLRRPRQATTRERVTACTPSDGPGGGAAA
T1 sequence (P32300 whole entry): as above
Chain of Kappa-type opioid receptor (P41144 whole entry): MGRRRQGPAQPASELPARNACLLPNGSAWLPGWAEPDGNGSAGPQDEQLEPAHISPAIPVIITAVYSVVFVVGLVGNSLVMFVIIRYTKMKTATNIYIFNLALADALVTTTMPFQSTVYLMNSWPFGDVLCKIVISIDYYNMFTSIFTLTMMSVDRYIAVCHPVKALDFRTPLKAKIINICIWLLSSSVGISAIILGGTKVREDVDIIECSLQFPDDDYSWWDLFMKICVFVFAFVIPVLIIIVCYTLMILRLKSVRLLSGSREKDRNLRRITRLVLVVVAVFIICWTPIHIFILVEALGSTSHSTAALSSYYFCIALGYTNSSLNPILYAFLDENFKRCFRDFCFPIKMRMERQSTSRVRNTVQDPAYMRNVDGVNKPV
Chain of Mu-type opioid receptor (Cavia porcellus, UniProt P97266) (P97266 whole entry): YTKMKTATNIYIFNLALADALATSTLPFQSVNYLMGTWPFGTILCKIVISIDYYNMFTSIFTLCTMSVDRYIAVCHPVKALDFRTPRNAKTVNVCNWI

| SMILES | IC50 [1] [nM] | Ki [2] [nM] | Ki [3] [nM] | IC50 [4] [nM] | Ratio Ki [5] | Activity [6] [%] | Ki [7] [nM] | Kb [8] [nM] |
| --- | --- | --- | --- | --- | --- | --- | --- | --- |
| Cc1cc(C)cc(C[C@H](NC(=O)[C@@H]2CCCN2C(=O)[C@@H](N)Cc2ccc(O)cc2)C(=O)N[C@@H](Cc2ccccc2)C(N)=O)c1 | 389 | 6.19 | 3450 | > 10000 | 558 | > 8 |  |  |
| Cc1cc(O)ccc1C[C@H](NC(=O)[C@@H]1CCCN1C(=O)[C@@H](N)Cc1c(C)cc(O)cc1C)C(=O)N[C@@H](Cc1ccccc1)C(N)=O |  |  |  |  | 878 | < 1 |  |  |
| Cc1cc(O)cc(C)c1C[C@H](N)C(=O)N1CCC[C@H]1C(=O)N[C@@H](Cc1ccccc1)C(=O)N[C@@H](Cc1ccccc1)C(N)=O | 0.26 | 0.26 | 99.2 | 0.59 | 382 |  | 489 |  |
| Cc1cc(O)cc(C)c1C[C@H](NC(=O)[C@@H]1CCCN1C(=O)[C@@H](N)Cc1ccc(O)cc1)C(=O)N[C@@H](Cc1ccccc1)C(N)=O (H-YP[Dmt]F-NH2) | 541 | 2.63 | 3020 | 978 |  |  |  |  |
| Cc1cccc(C)c1C[C@H](NC(=O)[C@@H]1CCCN1C(=O)[C@@H](N)Cc1c(C)cc(O)cc1C)C(=O)N[C@@H](Cc1ccccc1)C(N)=O | 0.12 | 0.069 | 2.27 |  | 33 |  | 94.2 | 7.08 |
| Cc1cc(O)ccc1C[C@H](NC(=O)[C@@H]1CCCN1C(=O)[C@@H](N)Cc1ccc(O)cc1)C(=O)N[C@@H](Cc1ccccc1)C(N)=O |  |  |  |  | 1150 |  |  |  |
| Cc1cc(C)cc(C[C@H](NC(=O)[C@@H]2CCCN2C(=O)[C@@H](N)Cc2c(C)cc(O)cc2C)C(=O)N[C@@H](Cc2ccccc2)C(N)=O)c1 | 14.4 | 0.11 | 11.6 | > 10000 | 105 | > 7.1 | 830 | 170 |
| CCc1cccc(C)c1C[C@H](NC(=O)[C@@H]1CCCN1C(=O)[C@@H](N)Cc1c(C)cc(O)cc1C)C(=O)N[C@@H](Cc1ccccc1)C(N)=O | 0.17 | 0.21 | 3.03 | 0.51 | 14 |  | 278 |  |
| Cc1cc(C)c(C[C@H](NC(=O)[C@@H]2CCCN2C(=O)[C@@H](N)Cc2ccc(O)cc2)C(=O)N[C@@H](Cc2ccccc2)C(N)=O)c(C)c1 | 1.9 | 0.44 | 1360 | > 10000 | 3090 | > 36.2 |  |  |
| Cc1cccc(C)c1C[C@H](NC(=O)[C@@H]1CCCN1C(=O)[C@@H](N)Cc1ccc(O)cc1)C(=O)N[C@@H](Cc1ccccc1)C(N)=O | 0.38 | 0.044 | 1440 | 1.39 | 32700 |  | > 4000 |  |
| Cc1ccccc1C[C@H](NC(=O)[C@@H]1CCCN1C(=O)[C@@H](N)Cc1c(C)cc(O)cc1C)C(=O)N[C@@H](Cc1ccccc1)C(N)=O | 0.16 | 0.18 | 4.61 | > 10000 | 26 | 0 | 176 | 257 |
| Cc1cccc(C(C)C)c1C[C@H](NC(=O)[C@@H]1CCCN1C(=O)[C@@H](N)Cc1ccc(O)cc1)C(=O)N[C@@H](Cc1ccccc1)C(N)=O | 2.74 | 0.45 | 543 |  | 1220 |  |  |  |
| Cc1ccccc1C[C@H](NC(=O)[C@@H]1CCCN1C(=O)[C@@H](N)Cc1ccc(O)cc1)C(=O)N[C@@H](Cc1ccccc1)C(N)=O | 1.33 | 0.22 | 1740 | 15.7 | 7880 |  |  |  |
| Cc1cc(O)cc(C)c1C[C@H](N)C(=O)N1CCC[C@H]1C(=O)N[C@@H](Cc1c(C)cccc1C(C)C)C(=O)N[C@@H](Cc1ccccc1)C(N)=O | 0.2 | 0.32 | 4.61 | 5.56 | 14 |  | 205 |  |
| Cc1cc(O)cc(C)c1C[C@H](NC(=O)[C@@H]1CCCN1C(=O)[C@@H](N)Cc1c(C)cc(O)cc1C)C(=O)N[C@@H](Cc1ccccc1)C(N)=O (H-[Dmt]P[Dmt]F-NH2) | 1.94 | 0.092 | 80.8 | > 10000 |  |  | 998 | 87.1 |
| CCc1cccc(C)c1C[C@H](NC(=O)[C@@H]1CCCN1C(=O)[C@@H](N)Cc1ccc(O)cc1)C(=O)N[C@@H](Cc1ccccc1)C(N)=O | 2.35 | 0.46 | 491 | 277 | 1070 |  |  |  |
| Cc1cc(C)c(C[C@H](NC(=O)[C@@H]2CCCN2C(=O)[C@@H](N)Cc2c(C)cc(O)cc2C)C(=O)N[C@@H](Cc2ccccc2)C(N)=O)c(C)c1 | 0.21 | 0.18 | 1.83 | > 10000 | 10 | > 22.2 | 172 | 0.891 |
